Source: ChEMBL document CHEMBL1129328, “Structure-activity studies of 6-(tetrazolylalkyl)-substituted decahydroisoquinoline-3-carboxylic acid AMPA receptor antagonists. 1. Effects of stereochemistry, chain length, and chain substitution” (J Med Chem, 1996)

How the values were obtained:
Glutamate NMDA receptor [1] = assay: (§1) Compound was tested for NMDA receptor antagonistic activity by measuring its ability to inhibit depolarizations induced by 40 uM NMDA in rat cortical slice preparation.; format: functional
Glutamate NMDA receptor [2] = assay: Binding affinity at N-methyl-D-aspartate glutamate receptor in rat cortical tissue by [3H]-CGS- 19755 displacement.
How it was run: (§2)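 Displacement of radioligand from rat cortical tissue membranes: [3H]CGS 19755 for NMDA sites, [3H]kainic acid for kainate sites. Each determination run in triplicate unless otherwise indicated.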

[3] = biological target: T1, Glutamate receptor ionotropic, AMPA (Rattus norvegicus, UniProt P19490+P19491+P19492+P19493); assay: Binding affinity at Ionotropic glutamate receptor AMPA in rat cortical tissue by [3H]AMPA displacement.
[4] = biological target: Glutamate receptor ionotropic, kainate; format: functional
[5] = biological target: T1, Glutamate receptor ionotropic, AMPA; assay: AMPA receptor antagonistic activity as inhibition of depolarizations induced by 40 uM AMPA in rat cortical slice preparation; format: functional
[6] = biological target: Glutamate receptor ionotropic, kainate; assay: Binding affinity at Ionotropic glutamate receptor kainate in rat cortical tissue by [3H]-kainic acid displacement.; how it was run: as §2
[7] = biological target: T1, Glutamate receptor ionotropic, AMPA; assay: Compound was tested for AMPA receptor antagonistic activity by measuring its ability to inhibit depolarizations induced by 40 uM AMPA in rat cortical slice preparation; format: functional
How it was run: (§3)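 Rat cortical slice (cortical wedge) preparation. Antagonism measured as inhibition of depolarizations evoked by 40 uM AMPA (a few cases 40 uM quisqualic acid instead) or 40 uM NMDA. Compounds were also applied alone to check for agonist activity.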

[8] = biological target: Glutamate NMDA receptor (Rattus norvegicus) (UniProt P35439+Q00959+Q00960+Q00961+Q62645+Q8VHN2+Q9R1M7); assay: as §1; format: functional; how it was run: as §3
[9] = biological target: T1, Glutamate receptor ionotropic, AMPA; assay: Compound was tested for AMPA receptor antagonistic activity by measuring its ability to inhibit depolarizations induced by 40 uM quisqualic acid in rat cortical slice preparation.; format: functional; how it was run: as §3

SMILES | IC50 (Glutamate NMDA receptor [1]) [µM] | IC50 (Glutamate NMDA receptor [2]) [µM] | IC50 [3] [µM] | IC50 [4] [µM] | IC50 [5] [µM] | IC50 [6] [µM] | IC50 [7] [µM] | inhibition [8] [%] | IC50 [9] [µM]
O=C(O)[C@@H]1C[C@H]2C[C@@H](CCc3nnn[nH]3)CC[C@@H]2CN1 | > 100 | > 100 | > 100 | > 100 | > 100 | > 100 |  |  | 
O=C(O)C1Cc2cc(CCc3nnn[nH]3)ccc2CN1 (stereo not drawn) | > 100 | > 10 | > 100 | > 100 | > 100 | > 10 |  |  | 
O=C(O)[C@H]1C[C@H]2CC(CCc3nnn[nH]3)CC[C@H]2CN1 (stereo partly drawn) | > 100 | > 10 | > 100 | > 100 | > 100 | > 100 |  |  | 
O=C(O)[C@@H]1C[C@H]2C[C@@H](C(Cc3nnn[nH]3)c3ccccc3)CC[C@H]2CN1 (stereo partly drawn) | 100 | 15.1 | 9.8 | 23.6 |  | > 100 | 9 |  | 
O=C(O)[C@@H]1NCC[C@H]2CC(CCc3nnn[nH]3)CC[C@H]21 (stereo partly drawn) |  | 12.8 | > 100 | > 100 | > 100 | > 100 |  | 50 | 
CC(Cc1nnn[nH]1)[C@H]1CC[C@H]2CN[C@H](C(=O)O)C[C@H]2C1 (stereo partly drawn) | > 100 | 53.2 | 3 | 58 |  | 35 | 6 |  | 
O=C(O)[C@@H]1C[C@H]2C[C@@H](CCCCc3nnn[nH]3)CC[C@H]2CN1 | > 100 | > 100 | 57 | < 100 | 27.6 | > 100 |  |  | 
O=C(O)[C@@H]1C[C@H]2C[C@@H](CCCc3nnn[nH]3)CC[C@H]2CN1 | > 100 | 27 | 16.8 | > 100 |  | 18.7 |  |  | 22
CC(C[C@H]1CC[C@H]2CN[C@H](C(=O)O)C[C@H]2C1)c1nnn[nH]1 (stereo partly drawn) |  | > 100 | 4.21 |  |  | 27.3 |  |  | 
O=C(O)[C@@H]1C[C@H]2C[C@@H](c3nnn[nH]3)CC[C@H]2CN1 | 7.5 |  | 12.8 | > 100 | 40.9 | 31.8 |  |  | 
O=C(O)[C@@H]1C[C@H]2C[C@@H](Cc3nnn[nH]3)CC[C@H]2CN1 | 1.4 | 0.94 | 84.5 | > 100 |  | > 100 |  |  | > 100
O=C(O)[C@@H]1C[C@H]2C[C@H](CCc3nnn[nH]3)CC[C@H]2CN1 |  | 60.6 | 59.6 | > 100 | > 100 | 180 |  |  | 

More lines, now with the values ahead:

IC50 (Glutamate NMDA receptor [1]) [µM] | IC50 (Glutamate NMDA receptor [2]) [µM] | IC50 [3] [µM] | IC50 [4] [µM] | IC50 [5] [µM] | IC50 [6] [µM] | IC50 [7] [µM] | inhibition [8] [%] | IC50 [9] [µM] | SMILES
33.4 | 11.5 | > 100 | > 100 | 69.3 | > 100 |  |  |  | O=C(O)[C@@H]1C[C@H]2C[C@@H](NCc3nn[nH]n3)CC[C@H]2CN1
 | > 100 | 23.1 |  |  | > 100 |  |  |  | O=CN(Cc1nn[nH]n1)[C@H]1CC[C@H]2CN[C@H](C(=O)O)C[C@H]2C1
13.6 | 5.3 | > 100 | > 100 | > 100 | > 100 |  |  |  | O=C(O)[C@@H]1C[C@H]2C[C@H](OCc3nn[nH]n3)CC[C@H]2CN1
61.3 |  |  | 31.7 | 6 | 247 |  |  |  | O=C(O)[C@@H]1C[C@H]2C[C@@H](CCc3nn[nH]n3)CC[C@H]2CN1 [TEZAMPANEL ANHYDROUS]
> 100 | 65.8 | > 100 | > 100 | > 100 | > 100 |  |  |  | CN(Cc1nn[nH]n1)[C@H]1CC[C@H]2CN[C@H](C(=O)O)C[C@H]2C1
28.3 | 5.9 | 24 | > 100 | 29.5 | 55 |  |  |  | O=C(O)[C@@H]1C[C@H]2C[C@@H](OCc3nn[nH]n3)CC[C@H]2CN1
